Results reported in ChEMBL document CHEMBL1821632 (2011).
Activity calls are given as the source filed them. The calls are words filed in the database; no cut-off is given here.

Key:
Lipid bilayer [1] = assay: Binding affinity to dipalmitoyl phosphatidyl choline lipid bilayer assessed as decrease in pre-transition temperature at compound to lipid molar ratio of 1:1 by DSC technique
Summary of the method: (§1)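 DPPC bilayers carried additive at additive:lipid molar ratios of 0:100, 1:5, 1:2 or 1:1. Samples were degassed under vacuum and scanned by DSC from 20 to 60 °C at 10 °C/h. The pre-transition and main transition (Tm) temperatures were read from the thermograms and compared with the additive-free lipid.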

Lipid bilayer [2] = assay: Binding affinity to dipalmitoyl phosphatidyl choline lipid bilayer assessed as decrease in pre-transition temperature at compound to lipid molar ratio of 1:5 by DSC technique; summary of the method: as §1
Sperm [3] = assay: (§2) Antifertility activity against goat epididymis sperm cells assessed as loss of sperm motility at 1.25 mM by Sander-Cramer test; format: functional; details: Capra hircus
Summary of the method: (§3)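 Sperm came from the cauda epididymis of goats. Tissue pieces were allowed to settle out, and the cells were washed, pelleted and resuspended in buffer. Cells were diluted in Dulbecco buffer (control) or in 1.25 mM drug solution. Motility was scored by the Sander-Cramer method, examining at least six microscope fields per slide at 1 h and 2 h of incubation.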

Lipid bilayer [4] = assay: Binding affinity to dipalmitoyl phosphatidyl choline lipid bilayer assessed as decrease in pre-transition temperature by DSC technique
Lipid bilayer [5] = assay: Binding affinity to dipalmitoyl phosphatidyl choline lipid bilayer assessed as decrease in main transition temperature at compound to lipid molar ratio of 1:1 by DSC technique; summary of the method: as §1
Sperm [6] = assay: Antifertility activity against goat epididymis sperm cells assessed as inhibition of sperm motility at 1.25 mM after 1 hr by Sander-Cramer test; format: functional; details: Capra hircus; summary of the method: as §3
Lipid bilayer [7] = assay: Binding affinity to dipalmitoyl phosphatidyl choline lipid bilayer assessed as decrease in main transition temperature at compound to lipid molar ratio of 1:5 by DSC technique; summary of the method: as §1
Lipid bilayer [8] = assay: Binding affinity to dipalmitoyl phosphatidyl choline lipid bilayer assessed as decrease in main transition temperature by DSC technique
[9] = as §2; format: functional, Capra hircus; summary of the method: as §3

| SMILES | Activity (Lipid bilayer [1]) | Activity (Lipid bilayer [2]) | inhibition (Sperm [3]) | Activity (Lipid bilayer [4]) | Tm (Lipid bilayer [5]) [°C] | inhibition (Sperm [6]) | Tm (Lipid bilayer [7]) [°C] | Tm (Lipid bilayer [8]) [°C] | Activity [9] [%] |
| --- | --- | --- | --- | --- | --- | --- | --- | --- | --- |
| CCOC(=O)C1=C(C)NC(C)=C(C(=O)OCC)C1c1ccccc1O | Active | Active | Active | Active | – | – | – | – | – |
| COC(=O)C1=C(C)NC(C)=C(C(=O)OC)C1c1ccccc1[N+](=O)[O-] | Active | Active | – | Active | – | – | – | – | – |
| CCOC(=O)C1=C(C)NC(C)=C(C(=O)OCC)C1c1ccc(O)cc1 | Active | Active | – | Active | 4.25 | Active | 4.25 | 4.25 | – |
| CCOC(=O)C1=C(C)NC(C)=C(C(=O)OCC)C1c1ccc(Cl)cc1 | Active | Active | – | Active | – | – | – | – | 25 |
| CCOC(=O)C1=C(C)NC(C)=C(C(=O)OCC)C1c1ccccc1 | Active | Active | – | Active | – | – | – | – | 25 |
| O=C(O)c1cc(/N=N/c2ccc(S(=O)(=O)Nc3ccccn3)cc2)ccc1O | Active | Active | – | Active | – | – | – | – | – |
